Test system: HEK-293T
Assay: Multiplex assay against HEK293T;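 for Population Tubulin-Different-Phenotype (%): share of the cells with healthy nuclei that show this phenotype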
Type: toxicity, cell-based
Conditions: human
Method in brief: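 Live cells were stained at seeding with Hoechst33342, BioTracker Green Microtubule Cytoskeleton Dye, MitoTracker Red and Annexin V Alexa Fluor 680, then imaged on a CQ1 microscope at 37°C and 5% CO2 after compound addition. CellPathfinder machine-learning gating split cells into Hoechst high-intensity objects or normal cells. Normal cells were split into healthy, pyknosed or fragmented nuclei, and pyknosed cells into mitotic or apoptotic. Tubulin, mitochondrial-mass and membrane-permeability phenotypes are per cents of healthy-nucleus cells.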

[1] = 12 h, 1 µM, compound concentration 1 uM, replicate 1
[2] = 12 h, 1 µM, compound concentration 1 uM, replicate 2
[3] = 12 h, 10 µM, compound concentration 10 uM, replicate 1
[4] = 12 h, 10 µM, compound concentration 10 uM, replicate 2
[5] = 24 h, 1 µM, compound concentration 1 uM, replicate 1
[6] = 24 h, 1 µM, compound concentration 1 uM, replicate 2
[7] = 24 h, 10 µM, compound concentration 10 uM, replicate 1
[8] = 24 h, 10 µM, compound concentration 10 uM, replicate 2
[9] = 48 h, 1 µM, compound concentration 1 uM, replicate 1
[10] = 48 h, 1 µM, compound concentration 1 uM, replicate 2
[11] = 48 h, 10 µM, compound concentration 10 uM, replicate 1
[12] = 48 h, 10 µM, compound concentration 10 uM, replicate 2

## CC(C)OC(=O)N1CCC(Oc2ncnc3c2cnn3-c2ccc(S(C)(=O)=O)cc2F)CC1
[1]
  Population Apoptotic (%): 57%
  Population Fragmented Nuclei (%): 8%
  Population Healthy Nuclei (%): 35%
  Population Hoechst High Intensity Objects (%): 14%
  Population Membrane Permeable-Phenotype (%): 4%
  Population Mitochondria Different-Phenotype (%): 80%
  Population Mitotic Cells (%): 42%
  Population Normal (%): 85%
  Population Pyknosed Nuclei (%): 56%
  Population Tubulin-Different-Phenotype (%): 39%
  Total Cell Count: 225
[2]
  Population Apoptotic (%): 12%
  Population Fragmented Nuclei (%): 5%
  Population Healthy Nuclei (%): 49%
  Population Hoechst High Intensity Objects (%): 4%
  Population Membrane Permeable-Phenotype (%): 5%
  Population Mitochondria Different-Phenotype (%): 11%
  Population Mitotic Cells (%): 87%
  Population Normal (%): 95%
  Population Pyknosed Nuclei (%): 44%
  Population Tubulin-Different-Phenotype (%): 9%
  Total Cell Count: 220
[3]
  Population Apoptotic (%): 53%
  Population Fragmented Nuclei (%): 16%
  Population Healthy Nuclei (%): 32%
  Population Hoechst High Intensity Objects (%): 18%
  Population Membrane Permeable-Phenotype (%): 6%
  Population Mitochondria Different-Phenotype (%): 93%
  Population Mitotic Cells (%): 46%
  Population Normal (%): 81%
  Population Pyknosed Nuclei (%): 51%
  Population Tubulin-Different-Phenotype (%): 61%
  Total Cell Count: 186
[4]
  Population Apoptotic (%): 5%
  Population Fragmented Nuclei (%): 5%
  Population Healthy Nuclei (%): 45%
  Population Hoechst High Intensity Objects (%): 3%
  Population Membrane Permeable-Phenotype (%): 8%
  Population Mitochondria Different-Phenotype (%): 15%
  Population Mitotic Cells (%): 94%
  Population Normal (%): 96%
  Population Pyknosed Nuclei (%): 49%
  Population Tubulin-Different-Phenotype (%): 20%
  Total Cell Count: 220
[5]
  Population Apoptotic (%): 51%
  Population Fragmented Nuclei (%): 11%
  Population Healthy Nuclei (%): 39%
  Population Hoechst High Intensity Objects (%): 15%
  Population Membrane Permeable-Phenotype (%): 4%
  Population Mitochondria Different-Phenotype (%): 58%
  Population Mitotic Cells (%): 48%
  Population Normal (%): 84%
  Population Pyknosed Nuclei (%): 48%
  Population Tubulin-Different-Phenotype (%): 35%
  Total Cell Count: 254
[6]
  Population Apoptotic (%): 11%
  Population Fragmented Nuclei (%): 7%
  Population Healthy Nuclei (%): 62%
  Population Hoechst High Intensity Objects (%): 3%
  Population Membrane Permeable-Phenotype (%): 9%
  Population Mitochondria Different-Phenotype (%): 11%
  Population Mitotic Cells (%): 88%
  Population Normal (%): 96%
  Population Pyknosed Nuclei (%): 29%
  Population Tubulin-Different-Phenotype (%): 16%
  Total Cell Count: 277
[7]
  Population Apoptotic (%): 46%
  Population Fragmented Nuclei (%): 13%
  Population Healthy Nuclei (%): 38%
  Population Hoechst High Intensity Objects (%): 18%
  Population Membrane Permeable-Phenotype (%): 1%
  Population Mitochondria Different-Phenotype (%): 75%
  Population Mitotic Cells (%): 53%
  Population Normal (%): 81%
  Population Pyknosed Nuclei (%): 48%
  Population Tubulin-Different-Phenotype (%): 67%
  Total Cell Count: 194
[8]
  Population Apoptotic (%): 3%
  Population Fragmented Nuclei (%): 4%
  Population Healthy Nuclei (%): 65%
  Population Hoechst High Intensity Objects (%): 3%
  Population Membrane Permeable-Phenotype (%): 4%
  Population Mitochondria Different-Phenotype (%): 22%
  Population Mitotic Cells (%): 96%
  Population Normal (%): 96%
  Population Pyknosed Nuclei (%): 30%
  Population Tubulin-Different-Phenotype (%): 29%
  Total Cell Count: 268
[9]
  Population Apoptotic (%): 59%
  Population Fragmented Nuclei (%): 14%
  Population Healthy Nuclei (%): 48%
  Population Hoechst High Intensity Objects (%): 16%
  Population Membrane Permeable-Phenotype (%): 5%
  Population Mitochondria Different-Phenotype (%): 21%
  Population Mitotic Cells (%): 40%
  Population Normal (%): 83%
  Population Pyknosed Nuclei (%): 36%
  Population Tubulin-Different-Phenotype (%): 25%
  Total Cell Count: 312
[10]
  Population Apoptotic (%): 5%
  Population Fragmented Nuclei (%): 8%
  Population Healthy Nuclei (%): 79%
  Population Hoechst High Intensity Objects (%): 3%
  Population Membrane Permeable-Phenotype (%): 3%
  Population Mitochondria Different-Phenotype (%): 4%
  Population Mitotic Cells (%): 94%
  Population Normal (%): 96%
  Population Pyknosed Nuclei (%): 11%
  Population Tubulin-Different-Phenotype (%): 17%
  Total Cell Count: 463
[11]
  Population Apoptotic (%): 50%
  Population Fragmented Nuclei (%): 18%
  Population Healthy Nuclei (%): 41%
  Population Hoechst High Intensity Objects (%): 16%
  Population Membrane Permeable-Phenotype (%): 3%
  Population Mitochondria Different-Phenotype (%): 60%
  Population Mitotic Cells (%): 49%
  Population Normal (%): 83%
  Population Pyknosed Nuclei (%): 39%
  Population Tubulin-Different-Phenotype (%): 53%
  Total Cell Count: 237
[12]
  Population Apoptotic (%): 11%
  Population Fragmented Nuclei (%): 5%
  Population Healthy Nuclei (%): 82%
  Population Hoechst High Intensity Objects (%): 3%
  Population Membrane Permeable-Phenotype (%): 4%
  Population Mitochondria Different-Phenotype (%): 3%
  Population Mitotic Cells (%): 88%
  Population Normal (%): 96%
  Population Pyknosed Nuclei (%): 11%
  Population Tubulin-Different-Phenotype (%): 23%
  Total Cell Count: 480

## O=c1cc(N2CCOCC2)oc2c(-c3cccc4c3sc3ccccc34)cccc12
[1]
  Population Apoptotic (%): 46%
  Population Fragmented Nuclei (%): 7%
  Population Hoechst High Intensity Objects (%): 12%
  Population Membrane Permeable-Phenotype (%): 3%
  Population Mitochondria Different-Phenotype (%): 92%
  Population Mitotic Cells (%): 53%
  Population Normal (%): 87%
  Population Pyknosed Nuclei (%): 52%
  Population Tubulin-Different-Phenotype (%): 58%
  Total Cell Count: 283
[2]
  Population Apoptotic (%): 14%
  Population Fragmented Nuclei (%): 5%
  Population Healthy Nuclei (%): 40%
  Population Hoechst High Intensity Objects (%): 4%
  Population Membrane Permeable-Phenotype (%): 1%
  Population Mitochondria Different-Phenotype (%): 20%
  Population Mitotic Cells (%): 85%
  Population Normal (%): 95%
  Population Pyknosed Nuclei (%): 53%
  Population Tubulin-Different-Phenotype (%): 19%
  Total Cell Count: 224
[3]
  Population Apoptotic (%): 61%
  Population Fragmented Nuclei (%): 16%
  Population Healthy Nuclei (%): 14%
  Population Hoechst High Intensity Objects (%): 14%
  Population Membrane Permeable-Phenotype (%): 8%
  Population Mitochondria Different-Phenotype (%): 100%
  Population Mitotic Cells (%): 38%
  Population Normal (%): 85%
  Population Pyknosed Nuclei (%): 68%
  Population Tubulin-Different-Phenotype (%): 91%
  Total Cell Count: 192
[4]
  Population Apoptotic (%): 49%
  Population Fragmented Nuclei (%): 8%
  Population Healthy Nuclei (%): 7%
  Population Hoechst High Intensity Objects (%): 6%
  Population Mitochondria Different-Phenotype (%): 91%
  Population Mitotic Cells (%): 50%
  Population Normal (%): 93%
  Population Pyknosed Nuclei (%): 83%
  Population Tubulin-Different-Phenotype (%): 83%
  Total Cell Count: 172
[5]
  Population Apoptotic (%): 53%
  Population Fragmented Nuclei (%): 9%
  Population Healthy Nuclei (%): 44%
  Population Hoechst High Intensity Objects (%): 12%
  Population Membrane Permeable-Phenotype (%): 2%
  Population Mitochondria Different-Phenotype (%): 77%
  Population Mitotic Cells (%): 46%
  Population Normal (%): 87%
  Population Pyknosed Nuclei (%): 46%
  Population Tubulin-Different-Phenotype (%): 40%
  Total Cell Count: 310
[6]
  Population Apoptotic (%): 16%
  Population Fragmented Nuclei (%): 3%
  Population Healthy Nuclei (%): 60%
  Population Hoechst High Intensity Objects (%): 4%
  Population Membrane Permeable-Phenotype (%): 3%
  Population Mitochondria Different-Phenotype (%): 22%
  Population Mitotic Cells (%): 83%
  Population Normal (%): 95%
  Population Pyknosed Nuclei (%): 36%
  Population Tubulin-Different-Phenotype (%): 38%
  Total Cell Count: 272
[7]
  Population Apoptotic (%): 61%
  Population Fragmented Nuclei (%): 15%
  Population Healthy Nuclei (%): 12%
  Population Hoechst High Intensity Objects (%): 16%
  Population Membrane Permeable-Phenotype (%): 0%
  Population Mitochondria Different-Phenotype (%): 100%
  Population Mitotic Cells (%): 38%
  Population Normal (%): 83%
  Population Pyknosed Nuclei (%): 71%
  Population Tubulin-Different-Phenotype (%): 100%
  Total Cell Count: 206
[8]
  Population Apoptotic (%): 60%
  Population Fragmented Nuclei (%): 7%
  Population Healthy Nuclei (%): 22%
  Population Hoechst High Intensity Objects (%): 2%
  Population Mitotic Cells (%): 39%
  Population Normal (%): 97%
  Population Pyknosed Nuclei (%): 69%
  Total Cell Count: 186
[9]
  Population Apoptotic (%): 30%
  Population Fragmented Nuclei (%): 17%
  Population Healthy Nuclei (%): 42%
  Population Hoechst High Intensity Objects (%): 9%
  Population Membrane Permeable-Phenotype (%): 2%
  Population Mitochondria Different-Phenotype (%): 44%
  Population Mitotic Cells (%): 70%
  Population Normal (%): 90%
  Population Pyknosed Nuclei (%): 40%
  Population Tubulin-Different-Phenotype (%): 45%
  Total Cell Count: 384
[10]
  Population Apoptotic (%): 14%
  Population Fragmented Nuclei (%): 7%
  Population Healthy Nuclei (%): 77%
  Population Hoechst High Intensity Objects (%): 3%
  Population Membrane Permeable-Phenotype (%): 3%
  Population Mitochondria Different-Phenotype (%): 6%
  Population Mitotic Cells (%): 85%
  Population Normal (%): 96%
  Population Pyknosed Nuclei (%): 15%
  Population Tubulin-Different-Phenotype (%): 26%
  Total Cell Count: 477
[11]
  Population Apoptotic (%): 68%
  Population Fragmented Nuclei (%): 24%
  Population Healthy Nuclei (%): 20%
  Population Hoechst High Intensity Objects (%): 17%
  Population Membrane Permeable-Phenotype (%): 0%
  Population Mitochondria Different-Phenotype (%): 100%
  Population Mitotic Cells (%): 31%
  Population Normal (%): 82%
  Population Pyknosed Nuclei (%): 55%
  Population Tubulin-Different-Phenotype (%): 93%
  Total Cell Count: 186
[12]
  Population Apoptotic (%): 61%
  Population Fragmented Nuclei (%): 8%
  Population Healthy Nuclei (%): 29%
  Population Hoechst High Intensity Objects (%): 8%
  Population Mitochondria Different-Phenotype (%): 94%
  Population Mitotic Cells (%): 38%
  Population Normal (%): 91%
  Population Pyknosed Nuclei (%): 62%
  Population Tubulin-Different-Phenotype (%): 96%
  Total Cell Count: 185

From ChEMBL document CHEMBL4689842, “EUbOPEN Chemogenomics Library wave 1” (2021)
